Assay [1] concerns Escherichia coli. Description: Antibacterial activity against Escherichia coli ATCC 25922 assessed as inhibition of bacterial growth by measuring fold increase in MIC measured after 16 to 18 hrs in presence of MgCl2 by TECAN SPARK microplate reader analysis. It counts as functional. To be noted: time 16-18 hrs. The method, boiled down:
(§1)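 Salt/serum stability. Exponential-phase bacteria incubated 16–18 h with compound in medium supplemented with 10 mM NaCl, 10 mM KCl, 10 mM MgCl2, 10% DMEM or 10% FBS. Stability judged from the change in MIC.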

The subject of assay [2] is Staphylococcus aureus. Description: Antibacterial activity against Staphylococcus aureus ATCC 29213 assessed as inhibition of bacterial growth by measuring fold increase in MIC measured after 16 to 18 hrs in presence of 10% DMEM by TECAN SPARK microplate reader analysis. It is filed as functional. As to conditions: time 16-18 hrs. An outline of the steps:
as §1

The test system of assay [3] is Escherichia coli. Kind of assay: Bactericidal activity against Escherichia coli ATCC 25922 assessed as inhibition of bacterial growth at 1 to 4 times of MIC measured within 1 hr mins by time-kill kinetics assay relative to control. It counts as functional. The method, boiled down:
(§2)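 Bacteria grown at 37 °C to mid-log phase and diluted to 1 × 10^6 CFU/mL. […] Mixtures diluted 10^2–10^4-fold and plated on TSB agar; colonies counted after 20 h at 37 °C.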

For assay [4], the system named is Staphylococcus aureus. Description: Bactericidal activity against Staphylococcus aureus ATCC 29213 assessed as reduction in colony forming units at 4 times of MIC within 15 mins by time-kill kinetics assay. It counts as functional, organism-based. An outline of the steps:
as §2

For assay [5], the system named is Staphylococcus aureus. Description: Antibacterial activity against methicillin-resistant Staphylococcus aureus ATCC 43300 assessed as reduction bacterial growth after 16 hrs by TECAN SPARK microplate reader analysis. It is filed as functional. The method, boiled down:
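Broth microdilution in TSB: single colony grown overnight at 37 °C, diluted 100-fold and grown to mid-log phase. 2-fold serial compound dilutions mixed 1:1 with bacteria at 1 × 10^6 CFU/mL, incubated 16 h at 37 °C, absorbance read at 600 nm. MIC taken as lowest concentration giving complete growth inhibition.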

In assay [6] the test system is Escherichia coli. Kind of assay: Induction of cytoplasmic membrane depolarization in Escherichia coli ATCC 25922 assessed as increase in fluorescence intensity by DiSC3(5) staining based analysis. It is filed as functional, organism-based. The method, boiled down: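 Mid-log cells washed in 5 mM HEPES/5 mM glucose and resuspended at 10^6 CFU/mL in glucose/HEPES/100 mM KCl (1:1:1). DiSC3(5) added and fluorescence (Ex 622 / Em 670 nm) followed for 30 min at 37 °C until minimal. Compound then added and the fluorescence rise recorded.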

Assay [7] relates to Escherichia coli. Kind of assay: Induction of ROS generation in Escherichia coli ATCC 25922 assessed as fold increase in fluorescence intensity at 0.5 MIC concentration incubated for 30 mins by DCFH-DA staining based analysis. It counts as functional. As to conditions: 0.5 h. The method, boiled down: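 Overnight 37 °C cultures washed three times and resuspended in PBS, diluted to OD600 0.1, and mixed with DCFH-DA (5 µM). Treated with a range of compound concentrations for 30 min at 37 °C in the dark. Fluorescence read at Ex 488 / Em 530 nm.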

Assay [8] has as its system Escherichia coli. Description: Antibacterial activity against Escherichia coli ATCC 25922 assessed as inhibition of bacterial growth by measuring fold increase in MIC measured after 16 to 18 hrs in presence of KCl by TECAN SPARK microplate reader analysis. It counts as functional. As to conditions: time 16-18 hrs. The method, boiled down: as §1
In assay [9] the test system is Escherichia coli. Description: Induction of morphological changes in Escherichia coli ATCC 25922 assessed as cell shrinkage at 8 time of MIC for 6 hrs by scanning electron microscopy. It is filed as functional, organism-based. An outline of the steps:
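Mid-log cells exposed to compound for 6 h at 37 °C alongside untreated controls. Cells pelleted (3000 rpm, 15 min), washed four times in PBS, and fixed with 2.5% glutaraldehyde. Dehydrated through graded ethanol, critical-point dried and gold-coated, then imaged by SEM.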

Assay [10] relates to Escherichia coli. Kind of assay: Antibacterial activity against Escherichia coli ATCC 25922 assessed as inhibition of bacterial growth by measuring fold increase in MIC compound preincubated at 120 degree C for 1 hr followed by bacterial culture addition and measured after 16 to 18 hrs by TECAN SPARK microplate reader analysis. It is filed as functional. To be noted: time 16-18 hrs.

Assay [11] relates to Staphylococcus aureus. Kind of assay: Antibacterial activity against Staphylococcus aureus ATCC 29213 assessed as inhibition of bacterial growth by measuring fold increase in MIC compound preincubated at 120 degree C for 1 hr followed by bacterial culture addition and measured after 16 to 18 hrs by TECAN SPARK microplate reader analysis. It is filed as functional. To be noted: time 16-18 hrs.

Assay [12] relates to Escherichia coli. Kind of assay: Induction of outer membrane permeabilization in Escherichia coli ATCC 25922 assessed as increase in fluorescence intensity at 1 to 4 times of MIC incubated for 1 hr by NPN staining based TECAN SPARK microplate reader analysis. It is filed as functional, organism-based. The method, boiled down: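 Overnight E. coli resuspended in PBS and diluted to OD600 0.1. NPN added (10 µM final) for 30 min. Treated with a range of compound concentrations for 1 h in the dark; fluorescence read at Ex 350 / Em 420 nm.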

Assay [13] relates to Escherichia coli. Kind of assay: Induction of membrane disruption in Escherichia coli ATCC 25922 assessed as increase in red fluorescence at 8 times of MIC for 6 hrs by Hoechst 33342 and propidium iodide staining based confocal microscopic analysis. It is filed as functional, organism-based.
Assay [14] concerns Staphylococcus aureus. Kind of assay: Antibacterial activity against Staphylococcus aureus ATCC 29213 assessed as inhibition of bacterial growth by measuring fold increase in MIC measured after 16 to 18 hrs in presence of NaCl by TECAN SPARK microplate reader analysis. It counts as functional. To be noted: time 16-18 hrs. The method, boiled down:
as §1

In a further assay the test system is Acinetobacter baumannii. Kind of assay: Antibacterial activity against Acinetobacter baumannii ATCC 19606 assessed as reduction bacterial growth after 16 hrs by TECAN SPARK microplate reader analysis. It counts as functional. An outline of the steps: (§3)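 Single colony grown overnight in 4 mL TSB at 37 °C, diluted 100-fold and grown to mid-log phase. Compounds 2-fold serially diluted in TSB and mixed 1:1 with bacteria in TSB (1 × 10^6 CFU/mL). Incubated 16 h at 37 °C, then A600 read. MIC taken as the lowest concentration giving complete growth inhibition.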

For assay [15], the system named is Staphylococcus aureus. Description: Antibacterial activity against Staphylococcus aureus ATCC 29213 assessed as inhibition of bacterial growth by measuring fold increase in MIC measured after 16 to 18 hrs in presence of KCl by TECAN SPARK microplate reader analysis. It counts as functional. To be noted: time 16-18 hrs. An outline of the steps: as §1
The test system of assay [16] is Staphylococcus aureus. Description: Induction of inner membrane permeabilization in Staphylococcus aureus ATCC 29213 assessed as increase in fluorescence intensity incubated for 1 hr by propidium iodide staining based TECAN SPARK microplate reader analysis. It counts as functional, organism-based. An outline of the steps: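 Overnight 37 °C cultures resuspended in PBS and diluted to OD600 0.1. Propidium iodide added (5 µM final) for 30 min. Treated with a range of compound concentrations for 1 h in the dark; fluorescence read at Ex 535 / Em 615 nm.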

A further assay deals with Enterococcus faecalis. Description: Antibacterial activity against Enterococcus faecalis ATCC 29212 assessed as reduction bacterial growth after 16 hrs by TECAN SPARK microplate reader analysis. It counts as functional. An outline of the steps:
as §3

The next assay concerns Pseudomonas aeruginosa. Kind of assay: Antibacterial activity against Pseudomonas aeruginosa CMCC 10104 assessed as reduction bacterial growth after 16 hrs by TECAN SPARK microplate reader analysis. It counts as functional. The method, boiled down: as §3
In assay [17] the test system is Staphylococcus aureus. Description: Antibacterial activity against Staphylococcus aureus ATCC 29213 assessed as inhibition of bacterial growth by measuring fold increase in MIC measured after 16 to 18 hrs in presence of MgCl2 by TECAN SPARK microplate reader analysis. It is filed as functional. As to conditions: time 16-18 hrs. An outline of the steps:
as §1

Converted amounts (≈) assume the structure as drawn. The source made the active and inactive calls. The calls are words filed in the database; no cut-off is given here.

As for `CCCCCCN1C(=O)[C@H](CCCCNC(=N)N)N(Cc2ccc(-c3ccc(CN4C(=O)N(CCCCCC)C(=O)[C@@H]4CCCCNC(=N)N)cc3)cc2)C1=O`, the “fold change (FC)” value was 1 with Escherichia coli [1]; 1 in the assay with Staphylococcus aureus [2]; ~2 in the assay on Escherichia coli [7]; 1 in the assay with Escherichia coli [8]; 1 in the assay on Escherichia coli [10]; 1 with Staphylococcus aureus [11]. The “fold change (FC)” value with Staphylococcus aureus [14], in the assay on Staphylococcus aureus [15] and in the assay with Staphylococcus aureus [17] was 1 in each case. Besides, the “inhibition (INH)” value with Escherichia coli [3] was 100%. The outcome with Staphylococcus aureus [4], with Escherichia coli [9], in the assay on Escherichia coli [12] and in the assay on Escherichia coli [13] was Active. Also, the MIC in the assay with Staphylococcus aureus [5] is 7.81 µg/mL (≈ 10.1 µM); in the assay on Acinetobacter baumannii it was 15.6 µg/mL (≈ 20.2 µM); in the assay with Enterococcus faecalis, 3.91 µg/mL (≈ 5.06 µM); in the assay on Pseudomonas aeruginosa, 15.6 µg/mL (≈ 20.2 µM). In addition, the Activity result in the assay with Escherichia coli [6] and with Staphylococcus aureus [16] was “Dose-Dependent Effect” each time.

For the origin of these results see ChEMBL document CHEMBL5576109, “Hydantoin derivative dimers as broad-spectrum antimicrobial agents against ESKAPE pathogens with enhanced killing rate and stability” (RSC Med Chem, 2024).
